Measurements published in ChEMBL document CHEMBL4130564, “Indolylalkyltriphenylphosphonium Analogues Are Membrane-Depolarizing Mycobactericidal Agents” (ACS Med Chem Lett, 2017).
Calls of active or inactive are those of the source. The calls are words filed in the database; no cut-off is given here.

System: Mycobacterium tuberculosis
Assay: Induction of membrane disruption in Mycobacterium bovis BCG ATCC 35734 harboring piniBAC-RFP assessed as increase in iniBAC cluster transactivation up to 100 uM after 24 hrs by RFP-based fluorescence assay
Type: functional, organism-based
Details: BCG str. ATCC 35743
In short: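 Recombinant M. bovis carrying iniBAC promoter-driven RFP treated 24 h with 0.4–100 μM; promoter induction read as RFP fluorescence; isoniazid as positive control.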

SMILES | Activity
NNC(=O)c1ccncc1 | Active
COc1cccc2ccn(CCCCC[P+](c3ccccc3)(c3ccccc3)c3ccccc3)c12.[I-] | inactive
